ChEMBL document CHEMBL3124793, “Discovery of spirofused piperazine and diazepane amides as selective histamine-3 antagonists with in vivo efficacy in a mouse model of cognition” (J Med Chem, 2014)

Experiments:
[1] = Octanol-water partition coefficient, log D of the compound by shake flask HPLC analysis; format: physicochemical
Method in brief: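 logD between octanol and water by shake-flask with HPLC analysis.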

Histamine H3 receptor [2] = target: T1, Histamine H3 receptor (Homo sapiens, UniProt Q9Y5N1); test: Displacement of [3H]-N-alpha-methylhistamine from human histamine H3 receptor expressed in CHOK1 cells after 1.5 hrs by scintillation proximity assay; format: cell-based, CHO-K1
Method in brief: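 Human H3R-CHO-K1 membranes incubated 1.5 h with test compound and [3H]-N-α-methylhistamine in SPA format; nonspecific binding defined with 10 μM imetit; bead-bound radioligand counted. Average of n > 2, standard error <50%.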

[3] = target: Voltage-gated inwardly rectifying potassium channel KCNH2 (Homo sapiens, UniProt Q12809); test: Inhibition of human ERG expressed in CHOK1 cells by electrophysiological analysis
Histamine H3 receptor [4] = target: T1, Histamine H3 receptor; test: Antagonist activity at human histamine H3 receptor long form expressed in CHOK1 cells assessed as inhibition of R-alpha-methylhistamine-induced [35S]GTPgammaS binding after 3 hrs by scintillation proximity assay; format: functional, cell-based, CHO-K1
Method in brief: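 Membranes from CHO-K1 cells stably expressing human H3R long form (445 aa) incubated 3 h with test compound, 25 nM R-α-methylhistamine, 10 μM GDP, 0.2 nM [35S]GTPγS and WGA PVT SPA beads; bead-bound [35S]GTPγS counted by scintillation. Average of n > 2, standard error <20%.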

[5] = Intrinsic clearance in rat liver microsomes; format: ADME; settings: read-out: CLH
[6] = Intrinsic clearance in human liver microsomes; format: ADME; settings: read-out: CLH
Method in brief: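 Human liver microsomal clearance, expressed as μL/min/mg.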

[7] = Percentage unbound in rat plasma; format: ADME, cell-free
Method in brief: (§1)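 Plasma protein binding in human or rat plasma, expressed as percent free.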

[8] = Apparent permeability from apical to basolateral side in MDCK cells; format: ADME, cell-based, Canis lupus familiaris; settings: dog
Method in brief: (§2)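 MDCK monolayers; A-to-B Papp in 1 × 10⁻⁶ cm/s; efflux taken as ratio of A-to-B Papp over B-to-A Papp.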

[9] = Percentage unbound in human plasma; format: ADME, cell-free; method in brief: as §1
[10] = Equilibrium solubility of the compound at pH 7.4; format: physicochemical; settings: buffer
MDCK = test: Efflux ratio of apparent permeability from apical to basolateral side over basolateral to apical side in MDCK cells; format: ADME, cell-based, Canis lupus familiaris; settings: dog; method in brief: as §2
Rattus norvegicus [11] = test: […] clearance in rat at 3.5 umol/kg, iv; format: ADME, organism-based; settings: in vivo
Method in brief: (§3)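 IV dosing in male fasted rats, doses in μmol/kg; mean Vss, half-life and clearance derived; number of rats per compound reported.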

[12] = Half life in rat at 3.5 umol/kg, iv; format: ADME, organism-based; settings: in vivo; method in brief: as §3
[13] = Volume of distribution at steady state in rat at 3.5 umol/kg, iv; format: ADME, organism-based; settings: in vivo, read-out: Vdss
Method in brief: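 Male fasted rats given a single IV dose. Volume of distribution taken as the mean from plasma sampling after the IV dose. Animals per compound: 1 to 7.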

Rattus norvegicus [14] = test: […] clearance in rat at 2.1 umol/kg, iv; format: ADME, organism-based; settings: in vivo; method in brief: as §3
[15] = Half life in rat at 2.1 umol/kg, iv; format: ADME, organism-based; settings: in vivo; method in brief: as §3
[16] = Volume of distribution at steady state in rat at 2.1 umol/kg, iv; format: ADME, organism-based; settings: in vivo, read-out: Vdss; method in brief: as §3

T1 sequence (Q9Y5N1 whole entry): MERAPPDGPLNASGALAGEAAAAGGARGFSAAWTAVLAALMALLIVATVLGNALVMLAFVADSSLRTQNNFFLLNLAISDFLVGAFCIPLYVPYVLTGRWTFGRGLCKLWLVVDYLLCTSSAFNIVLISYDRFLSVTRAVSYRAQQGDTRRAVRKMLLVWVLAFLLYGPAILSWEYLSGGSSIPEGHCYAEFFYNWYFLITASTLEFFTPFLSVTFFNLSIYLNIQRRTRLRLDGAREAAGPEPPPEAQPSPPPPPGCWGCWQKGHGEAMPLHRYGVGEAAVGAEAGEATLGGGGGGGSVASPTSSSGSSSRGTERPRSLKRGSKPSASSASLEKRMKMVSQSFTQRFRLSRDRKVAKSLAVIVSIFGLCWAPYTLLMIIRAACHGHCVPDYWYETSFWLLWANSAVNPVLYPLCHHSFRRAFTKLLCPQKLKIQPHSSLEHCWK
Voltage-gated inwardly rectifying potassium channel KCNH2, sequence (Q12809 whole entry): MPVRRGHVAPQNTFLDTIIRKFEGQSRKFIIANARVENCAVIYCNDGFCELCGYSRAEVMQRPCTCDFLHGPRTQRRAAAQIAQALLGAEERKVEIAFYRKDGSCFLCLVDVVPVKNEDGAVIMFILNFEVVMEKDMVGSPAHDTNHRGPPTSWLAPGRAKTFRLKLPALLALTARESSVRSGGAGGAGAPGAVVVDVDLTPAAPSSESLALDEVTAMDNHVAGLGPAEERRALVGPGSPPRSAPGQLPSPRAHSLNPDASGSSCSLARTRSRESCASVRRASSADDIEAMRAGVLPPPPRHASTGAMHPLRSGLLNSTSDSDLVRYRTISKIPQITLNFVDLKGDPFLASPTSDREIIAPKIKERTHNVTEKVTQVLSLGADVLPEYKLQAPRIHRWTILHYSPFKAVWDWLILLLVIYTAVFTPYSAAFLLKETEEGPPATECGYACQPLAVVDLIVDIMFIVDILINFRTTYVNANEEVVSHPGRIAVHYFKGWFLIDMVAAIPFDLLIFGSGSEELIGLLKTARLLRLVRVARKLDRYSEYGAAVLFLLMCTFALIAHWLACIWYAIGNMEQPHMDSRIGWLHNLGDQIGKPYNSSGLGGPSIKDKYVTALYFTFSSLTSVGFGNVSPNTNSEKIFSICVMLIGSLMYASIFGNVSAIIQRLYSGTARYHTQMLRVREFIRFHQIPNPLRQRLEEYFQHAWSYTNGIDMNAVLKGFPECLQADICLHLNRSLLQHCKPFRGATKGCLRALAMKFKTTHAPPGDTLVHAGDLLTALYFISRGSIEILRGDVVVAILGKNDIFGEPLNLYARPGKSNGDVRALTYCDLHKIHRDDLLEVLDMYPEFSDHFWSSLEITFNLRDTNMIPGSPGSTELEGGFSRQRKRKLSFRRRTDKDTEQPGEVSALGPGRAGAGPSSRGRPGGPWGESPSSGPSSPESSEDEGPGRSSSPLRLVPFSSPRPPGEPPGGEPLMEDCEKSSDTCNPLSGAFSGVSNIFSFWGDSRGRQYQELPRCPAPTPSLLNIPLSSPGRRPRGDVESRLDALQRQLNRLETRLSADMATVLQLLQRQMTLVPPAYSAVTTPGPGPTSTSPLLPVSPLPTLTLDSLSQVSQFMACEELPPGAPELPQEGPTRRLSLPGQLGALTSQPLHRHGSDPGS

| Compound | logD [1] | Ki (Histamine H3 receptor [2]) [nM] | IC50 (Histamine H3 receptor [4]) [nM] | IC50 [3] [nM] | other results |
| --- | --- | --- | --- | --- | --- |
| O=C(C1CC12CCN(C1CCOCC1)CC2)N1CCN(c2ccncc2)CC1 (racemic) | -1.09 | 8.4 |  |  |  |
| O=C(C1CC2(CCN(c3ccccc3)CC2)C1)N1CCN(C2CCC2)CC1 | 3.25 |  | 66 | > 33000 |  |
| O=C(C1CC2(CCN(C3CCOCC3)CC2)C1)N1CCN2CCCCC2C1 (configuration not stated) | -0.46 |  | 6.3 |  |  |
| O=C(N1CCCN(C2CCC2)CC1)N1CCC2(CCCN(S(=O)(=O)c3ccccc3)C2)C1 (configuration not stated) | 1.74 |  | 6.5 | > 33000 |  |
| CC(C)N1CCN(C(=O)N2CCC3(CCN(C4CCOCC4)CC3)C2)CC1 | -0.87 |  | 32 | > 33000 |  |
| CS(=O)(=O)N1CCC2(CC1)CC(C(=O)N1CCN(C3CCC3)CC1)C2 | 0.97 |  | 11 |  | CL (Rattus norvegicus [11]): 69.8 mL/min/kg; half-life [12]: 0.4 h; Vd [13]: 1.4 L/kg; microsomal CLint [5]: 16 µL/min/mg; microsomal CLint [6]: 8.3 µL/min/mg; Papp A→B [8]: 19 ×10⁻⁶ cm/s; fraction unbound [9]: 0.67; solubility thermodynamic [10]: > 500 µM |
| O=C(c1ccccc1)N1CCC2(CC1)CC(C(=O)N1CCN(C3CCC3)CC1)C2 | 2.09 |  |  | > 33000 |  |
| O=C(C1CC2(CCN(C3CCOCC3)CC2)C1)N1CCCN(C2CCC2)CC1 | -0.89 |  | 0.8 |  |  |
| CC(C)N1CCCN(C(=O)C2CC3(CCN(C(=O)c4ccccc4)CC3)C2)CC1 | 1.63 |  | 12 | > 33000 |  |
| O=C(c1ccccc1)N1CCC2(CCCN(C(=O)N3CCCN(C4CCC4)CC3)C2)CC1 | 1.62 |  | 18 |  |  |

Further lines, with some results ahead:

| logD [1] | Ki (Histamine H3 receptor [2]) [nM] | IC50 (Histamine H3 receptor [4]) [nM] | Compound | IC50 [3] [nM] | other results |
| --- | --- | --- | --- | --- | --- |
|  | 67 | 66 | O=C(C1CC12CCN(C1CCC1)CC2)N1CCN(C2CCOCC2)CC1 (racemic) |  |  |
|  | 1.4 |  | O=C(C1CC12CCN(C1CCOCC1)CC2)N1CCN(C2CCCC2)CC1 (racemic) |  | microsomal CLint [5]: 43 µL/min/mg; microsomal CLint [6]: 7.2 µL/min/mg; fraction unbound [7]: 0.65; Papp A→B [8]: < 2.2 ×10⁻⁶ cm/s; fraction unbound [9]: 0.5; solubility thermodynamic [10]: > 500 µM |
| 0.75 |  | 1.6 | O=C(C1CC2(CCN(C3CCOCC3)CC2)C1)N1CCN(C2CCCCC2)CC1 |  |  |
|  | 21 | 16 | O=C(C1CC12CCN(CCc1ccccc1)CC2)N1CCN(C2CCCCC2)CC1 (racemic) |  |  |
|  | 19 |  | O=C(C1CC12CCN(C1CCCCC1)CC2)N1CCN(C2CCCCC2)CC1 (racemic) | 20800 | microsomal CLint [5]: 31 µL/min/mg; microsomal CLint [6]: 14 µL/min/mg; Ratio (MDCK): > 2; fraction unbound [7]: 0.62; Papp A→B [8]: < 1.7 ×10⁻⁶ cm/s; fraction unbound [9]: 0.81; solubility thermodynamic [10]: > 500 µM |
| 0.74 | 47 | 19 | CC(C)N1CCC2(CC1)CC2C(=O)N1CCN(C2CCCCC2)CC1 (racemic) |  |  |
| -0.74 | 0.3 | 1.7 | CC(C)N1CCN(C(=O)C2CC3(CCN(C4CCOCC4)CC3)C2)CC1 |  | CL (Rattus norvegicus [14]): 78 mL/min/kg; half-life [15]: 11.7 h; Vd [16]: 64 L/kg; microsomal CLint [5]: < 4 µL/min/mg; microsomal CLint [6]: < 4 µL/min/mg; Papp A→B [8]: 3.6 ×10⁻⁶ cm/s; solubility thermodynamic [10]: > 500 µM |
| 1.09 | 55 | 83 | O=C(C1CC12CCN(c1ccncc1)CC2)N1CCN(C2CCCCC2)CC1 (racemic) |  |  |
| -1.78 |  | 14 | CC(C)N1CCCN(C(=O)C2CC3(CCN(C4CCOCC4)CC3)C2)CC1 |  |  |
|  | 11 |  | O=C(C1CC12CCN(C1CCOCC1)CC2)N1CCN(C2CC2)CC1 (racemic) |  | microsomal CLint [5]: 20 µL/min/mg; microsomal CLint [6]: < 4 µL/min/mg; Papp A→B [8]: 8.4 ×10⁻⁶ cm/s; solubility thermodynamic [10]: > 500 µM |
